Laboratory results as given in ChEMBL document CHEMBL2380235, “Discovery of N-{4-[(3-hydroxyphenyl)-3-methylpiperazin-1-yl]methyl-2-methylpropyl}-4-phenoxybenzamide analogues as selective kappa opioid receptor antagonists” (J Med Chem, 2013).
Activity calls are given as the source filed them. The rule behind the calls is not given here.

Legend:
[1] = target: Kappa-type opioid receptor (Homo sapiens) (UniProt P41145); experiment: Antagonist activity at human kappa opioid receptor expressed in CHO cells assessed as inhibition of U69,593-stimulated [35S]GTPgammaS binding; format: functional, cell-based
Chain of Kappa-type opioid receptor (Homo sapiens) (P41145 whole entry): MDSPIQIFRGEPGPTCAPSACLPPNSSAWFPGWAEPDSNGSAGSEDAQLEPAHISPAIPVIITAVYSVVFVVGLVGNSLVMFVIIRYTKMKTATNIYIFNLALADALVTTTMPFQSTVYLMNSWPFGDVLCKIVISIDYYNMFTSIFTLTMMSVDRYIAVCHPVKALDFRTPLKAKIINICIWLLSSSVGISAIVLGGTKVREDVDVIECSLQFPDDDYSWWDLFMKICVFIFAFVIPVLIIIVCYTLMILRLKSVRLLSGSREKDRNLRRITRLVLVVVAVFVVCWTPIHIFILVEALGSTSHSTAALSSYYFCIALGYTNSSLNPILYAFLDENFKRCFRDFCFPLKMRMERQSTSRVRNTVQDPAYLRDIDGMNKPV
In short: (§1)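 Agonist concentration-response curves (eight concentrations, duplicate) were run with or without a single test-compound concentration. Ke = [L]/(DR−1), where [L] is the test-compound concentration and DR is the ratio of agonist EC50 with versus without compound. At least two test-compound concentrations were used, chosen to shift agonist EC50 rightward at least four-fold while keeping a clear upper asymptote.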

[2] = target: Kappa-type opioid receptor (Homo sapiens) (UniProt P41145); experiment: Antagonist activity at human kappa opioid receptor expressed in CHO cells assessed as inhibition of U69,593-stimulated [35S]GTPgammaS binding at 10 nM relative to control; format: functional, cell-based
Homo sapiens [3] = organism: Homo sapiens; experiment: Selectivity ratio of Ke for human delta opioid receptor to Ke for human kappa opioid receptor
[4] = target: Delta-type opioid receptor (Homo sapiens) (UniProt P41143); experiment: Intrinsic activity at human delta opioid receptor expressed in CHO cells at 10 uM by [35S]GTPgammaS binding assay; format: functional, cell-based
Chain of Delta-type opioid receptor (Homo sapiens) (P41143 whole entry): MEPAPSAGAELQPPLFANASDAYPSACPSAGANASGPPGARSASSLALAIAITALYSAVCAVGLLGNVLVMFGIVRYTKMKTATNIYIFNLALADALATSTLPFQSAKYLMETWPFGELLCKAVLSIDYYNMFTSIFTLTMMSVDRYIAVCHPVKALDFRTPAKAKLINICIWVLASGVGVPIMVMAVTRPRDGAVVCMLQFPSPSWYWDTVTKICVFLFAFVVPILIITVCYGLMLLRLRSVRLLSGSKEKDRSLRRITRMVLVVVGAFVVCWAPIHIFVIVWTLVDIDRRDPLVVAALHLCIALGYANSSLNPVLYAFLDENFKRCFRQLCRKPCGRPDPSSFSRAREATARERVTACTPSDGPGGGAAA

[5] = target: Kappa-type opioid receptor (Homo sapiens) (UniProt P41145); experiment: Intrinsic activity at human kappa opioid receptor expressed in CHO cells at 10 uM by [35S]GTPgammaS binding assay; format: functional, cell-based
Homo sapiens [6] = organism: Homo sapiens; experiment: Selectivity ratio of Ke for human mu opioid receptor to Ke for human kappa opioid receptor
[7] = target: Delta-type opioid receptor (Homo sapiens) (UniProt P41143); experiment: Antagonist activity at human delta opioid receptor expressed in CHO cells assessed as inhibition of DPDPE-stimulated [35S]GTPgammaS binding; format: functional, cell-based; in short: as §1
[8] = target: Mu-type opioid receptor (Homo sapiens) (UniProt P35372); conditions: CHO
Chain of Mu-type opioid receptor (Homo sapiens) (P35372 whole entry): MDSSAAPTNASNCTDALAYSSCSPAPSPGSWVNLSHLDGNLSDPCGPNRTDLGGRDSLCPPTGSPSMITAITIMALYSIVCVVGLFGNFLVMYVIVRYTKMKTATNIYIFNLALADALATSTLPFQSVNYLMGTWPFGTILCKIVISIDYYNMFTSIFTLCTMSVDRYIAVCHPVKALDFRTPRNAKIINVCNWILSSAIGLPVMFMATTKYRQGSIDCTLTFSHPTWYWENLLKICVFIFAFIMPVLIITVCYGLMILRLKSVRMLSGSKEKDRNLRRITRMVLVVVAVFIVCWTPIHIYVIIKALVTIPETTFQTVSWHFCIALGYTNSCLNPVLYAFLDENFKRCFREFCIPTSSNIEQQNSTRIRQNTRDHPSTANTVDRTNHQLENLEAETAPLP

Ke [1]	inhibition [2]	Ratio Ke (Homo sapiens [3])	Activity [4]	Activity [5]	Ratio Ke (Homo sapiens [6])	Structure (SMILES)	Ke [7]	Ke [8]
2.8 nM	> 60%	83	inactive	inactive	7.5	CCCCc1ccc(C(=O)N[C@H](CN2CCN(c3cccc(O)c3)[C@@H](C)C2)C(C)C)cc1	–	–
1.87 nM	> 60%	137	inactive	inactive	4.7	CC(C)[C@@H](CN1CCN(c2cccc(O)c2)[C@@H](C)C1)NC(=O)c1ccc(-c2ccccc2)cc1	–	–

Structure (SMILES)	Ke [1]	inhibition [2]	Ratio Ke (Homo sapiens [3])	Activity [4]	Activity [5]	Ratio Ke (Homo sapiens [6])	Ke [7]	Ke [8]
CC(C)[C@@H](CN1CCN(c2cccc(O)c2)[C@@H](C)C1)NC(=O)c1ccc(Oc2ccccc2)cc1	0.85 nM	> 60%	671	inactive	inactive	60	570 nM	51 nM
